According to publication PMC4589248 (Biochemical and biophysical research communications, 2015):

Experiments:
[1] = system: INS-1E cells; experiment: Palmitate-induced lipid accumulation; format: cell-based; conditions: 50 μM compound, each concentration of PA (0-500 μM), 24 hrs
Summary of the method: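 INS-1E cells, 96 h after plating, treated for 24 h with BSA-conjugated palmitate (0–500 μM, 2.5:1 PA:BSA) with or without test compound (0–50 μM). Stained with 30 μM Nile Red for 30 min at 37 °C and read at ex/em 485/590 nm. Results as AFU per 10^6 cells; 3 experiments in triplicate.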

[2] = system: HepG2 cells; experiment: Palmitate-induced lipid accumulation; format: cell-based; conditions: 50 μM compound, each concentration of PA (0-500 μM), 24 hrs
[3] = system: C2C12 cells; experiment: C1-BODIPY-C12 fatty acid uptake inhibition in C2C12 myocytes; format: cell-based; conditions: Mus musculus, C2C12, read-out: IC50, inhibition of C1-BODIPY-C12 uptake
Summary of the method: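 C2C12 mouse myoblasts grown in DMEM with 10 % FBS and 2 mM L-glutamine at 37 °C, 5 % CO2. Differentiated for 96 h at 8x10^4 cells/well in DMEM with 10 % horse serum. Uptake of fluorescent C1-BODIPY-C12 read as cell-associated fluorescence at ex/em 485/528 nm across a range of test compound concentrations. IC50 from non-linear dose-response regression; 3 experiments in triplicate, mean ± SE.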

[4] = system: C57BL/6 male mice; experiment: Inhibition of 13C-oleate absorption in mice; format: in vivo; conditions: single oral dose 300 mg/kg, 6 hrs post-label administration
Summary of the method: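 Male C57BL/6 mice, 12 per group, fasted 12 h and given tyloxapol 500 mg/kg i.p. Gavaged with test compound 300 mg/kg in flaxseed oil or with oil alone. After 1 h, received flaxseed oil containing 500 mg/kg 13C-oleate. Plasma collected at 0.5, 2 and 6 h, Folch-extracted with nonadecanoic acid as internal standard. GC-MS in SIM mode, m/z 296 (12C) and 314 (13C oleate methyl ester). Mean ± SE of 10–12 mice.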

[5] = system: INS-1E cells; experiment: Nuclear integrity; format: cell-based; conditions: PA 0-500 μM, Grassofermata 0-50 μM
[6] = system: cell lines that are models for intestines, liver, muscle and pancreas; experiment: Fatty acid uptake inhibition, summary over cell lines; format: cell-based; conditions: read-out: IC50, inhibition of fatty acid uptake
[7] = system: primary mouse hepatocytes; experiment: Nuclear integrity; format: cell-based, mice; conditions: primary murine hepatocytes; PA 0-500 μM, Grassofermata 0-50 μM
[8] = system: HepG2 cells; experiment: C1-BODIPY-C12 uptake in HepG2 cells; format: cell-based
Summary of the method: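 Inhibition kinetics in HepG2 cells using 7 test compound concentrations (1.25–15 μM) and 4 C1-BODIPY-C12 concentrations (2.5–10 μM). The plate reader's injectors dispensed compound, then added substrate at timed intervals. Initial uptake rates measured over 90 s by fluorescence. Best-fit inhibition model chosen by enzyme-kinetics analysis; points are mean with SD.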

[9] = system: primary mouse hepatocytes; experiment: Palmitate-induced lipid accumulation; format: cell-based, mice; conditions: 50 μM compound, each concentration of PA (0-500 μM)
Summary of the method: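 Hepatocytes isolated from 10–12-week 129S1/SvImJ mice and plated on collagen at 1.5x10^4 cells/well in DMEM with FBS, glucagon, hydrocortisone, EGF and insulin. Treated after 4–5 h of attachment with BSA-conjugated palmitate (0–500 μM, 2.5:1) with or without test compound (0–50 μM). Lipid measured by 30 μM Nile Red, 30 min at 37 °C, 485/590 nm. AFU per 10^6 cells; 3 experiments in triplicate.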

[10] = system: HepG2 cells; experiment: Uptake of BODIPY FL-C16 and BODIPY FL-C5 in HepG2 cells; format: cell-based
[11] = system: human adipocytes; experiment: C1-BODIPY-C12 fatty acid uptake inhibition in primary human adipocytes; format: cell-based; conditions: read-out: IC50, inhibition of C1-BODIPY-C12 uptake
Summary of the method: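 Primary human preadipocytes seeded at 1.5x10^4 cells/well in alpha-MEM with 10 % FBS. Differentiated for 6 days with 540 μM IBMX plus 1 μM rosiglitazone, then kept without them until lipid droplets appeared. C1-BODIPY-C12 uptake read as cell-associated fluorescence at 485/528 nm across test compound concentrations. IC50 by non-linear dose-response fit; 3 experiments in triplicate.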

[12] = system: HepG2 cells; experiment: Nuclear integrity; format: cell-based; conditions: PA 0-500 μM, Grassofermata 0-50 μM
[13] = Grassofermata level in mouse plasma; format: in vivo, mice; conditions: male, C57BL/6, mouse, oral, 300 mg/kg
Summary of the method: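 Male C57BL/6 mice, 10 weeks old, in groups of 12, fasted 12 h and given tyloxapol 500 mg/kg i.p. They then received test compound 300 mg/kg in flaxseed oil by gavage, followed 1 h later by a 13C-oleate bolus. Plasma (EDTA) taken 0.5, 2 and 6 h after oleate. Plasma mixed with acetonitrile containing an analogue internal standard, acidified with TFA and centrifuged. Analysed by LC-MS/MS (C18, 457.1→411.1) against a 0.09–3.3 ng/μl standard curve.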

[14] = system: INS-1E cells; experiment: C1-BODIPY-C12 fatty acid uptake inhibition in INS-1E pancreatic β-cells; format: cell-based; conditions: read-out: IC50, inhibition of C1-BODIPY-C12 uptake
Summary of the method: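 INS-1E cells kept in RPMI 1640 with 5 % FBS, 1 mM pyruvate, 50 μM 2-mercaptoethanol and 10 mM HEPES at 37 °C, 5 % CO2. Seeded at 2x10^5 cells/well on collagen and used after 96 h. C1-BODIPY-C12 uptake read as cell-associated fluorescence at 485/528 nm against test compound concentration. IC50 by non-linear dose-response fit; 3 experiments in triplicate, mean ± SE.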

[15] = system: Caco-2 cells; experiment: Uptake of BODIPY FL-C16 and BODIPY FL-C5 in Caco-2 cells; format: cell-based, human
[16] = system: Caco-2 cells; conditions: 100 μM; cited from earlier work
[17] = system: HsFATP2; conditions: 80 μM; yeast expressing HsFATP2; cited from earlier work

For `O=c1cc(-c2ccc([N+](=O)[O-])cc2)[nH]c2c(-c3ccc(Cl)cc3)c(Cc3ccccc3)nn12` [Grassofermata, 2-benzyl-3-(4-chlorophenyl)-5-(4-nitrophenyl)pyrazolo[1,5-a]pyrimidin-7(4H)-one], the “accumulation of lipid (Nile Red)” value [1] was “significantly reduced”, the “accumulation of lipid (Nile Red)” value [2] was “significantly reduced” and the IC50 [3] was 10.6 µM. The “reduction of the levels of labeled oleate in plasma” value [4] was 37%, the “DAPI staining (nuclear integrity)” value [5] was “reduced DAPI staining of cells in a dose dependent manner” and the IC50 [6] was 8 to 11 µM. The “DAPI staining (nuclear integrity)” value [7] was “reduced DAPI staining of cells in a dose dependent manner”, the “mechanism of inhibition of C1-BODIPY-C12 uptake” value ([8]; HepG2, Grassofermata 1.25-15 μM, C1-BODIPY-C12 2.5-10 μM) was “non-competitive mechanism of inhibition” and the “accumulation of lipid (Nile Red)” value [9] was “significantly reduced”. For the same compound, the “effect on transport of BODIPY FL-C5” value ([10]; HepG2, medium chain FA analog) was “did not affect”, the IC50 ([10]; Homo sapiens, HepG2, read-out: IC50, inhibition of BODIPY FL-C16 uptake) was 17.3 ± 2.5 µM and the IC50 [11] was 58.2 µM. The “DAPI staining (nuclear integrity)” value [12] was “reduced DAPI staining of cells in a dose dependent manner”, the concentration at 0.5 h [13] was 2100 ± 600 ng/mL and the concentration at 2 h [13] was 3400 ± 700 ng/mL. For the same compound, the concentration at 6 h [13] was 2900 ± 700 ng/mL, the IC50 [14] was 8.3 µM and the “effect on transport of BODIPY FL-C5” value ([15]; Caco-2, medium chain FA analog) was “did not affect”. The IC50 ([15]; Homo sapiens, Caco-2, read-out: IC50, inhibition of BODIPY FL-C16 uptake) was 13.5 ± 1.1 µM.
With `CCCCCCCCCCC[C@@H](C[C@@H]1OC(=O)[C@H]1CCCCCC)OC(=O)[C@H](CC(C)C)NC=O` [Orlistat, reference compound] the “effect on C1-BODIPY-C12 uptake” value ([8]; standard FA transport assay, cell line not stated for Orlistat) was “no effect”.
For `CN(C)CCCN1c2ccccc2Sc2ccc(Cl)cc21` [chlorpromazine], the “inhibition of FA uptake” value [16] is given as 30–50% and the “inhibition of C1-BODIPY-C12 uptake” value [17] is given as “intermediate levels of inhibition”.
In the case of `CN1CCN(C2=Nc3cc(Cl)ccc3Nc3ccccc32)CC1` [clozapine, Clozapine], the “inhibition of FA uptake” value [16] is listed as 30–50% and the “inhibition of C1-BODIPY-C12 uptake” value [17] is listed as “intermediate levels of inhibition”.
